From ChEMBL document CHEMBL1129787, “Synthesis of potent cyclic hexapeptide NK-1 antagonists. Use of a minilibrary in transforming a peptidal somatostatin receptor ligand into an NK-1 receptor ligand via a polyvalent peptidomimetic” (J Med Chem, 1996)
Non-standard residues stand in square brackets, D forms with d. Residues, ends and D or L forms follow the SMILES beside them. Phe(4-F) = N[C@@H](Cc1ccc(F)cc1)C(=O)O; 1Nal = N[C@@H](Cc1cccc2ccccc12)C(=O)O

Biological target: Beta-2 adrenergic receptor (Homo sapiens, UniProt P07550)
Assay: Binding affinity towards cloned human Beta-2 adrenergic receptor

Beta-2 adrenergic receptor, sequence (P07550 whole entry): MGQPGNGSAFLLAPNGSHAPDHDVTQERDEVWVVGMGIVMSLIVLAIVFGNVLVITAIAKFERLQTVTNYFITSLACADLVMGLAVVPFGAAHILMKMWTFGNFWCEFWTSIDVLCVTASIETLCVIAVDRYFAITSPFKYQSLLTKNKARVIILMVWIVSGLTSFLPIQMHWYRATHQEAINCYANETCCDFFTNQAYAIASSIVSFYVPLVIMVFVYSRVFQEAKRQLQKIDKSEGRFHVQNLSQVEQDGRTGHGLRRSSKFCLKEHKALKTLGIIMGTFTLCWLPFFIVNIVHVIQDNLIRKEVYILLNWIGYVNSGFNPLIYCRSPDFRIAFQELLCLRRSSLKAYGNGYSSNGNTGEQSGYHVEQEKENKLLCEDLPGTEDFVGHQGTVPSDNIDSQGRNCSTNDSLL

IC50 | Compound
3000 nM | NCCCCCOC[C@H]1O[C@@H](OCCc2c[nH]c3ccccc23)[C@H](OCc2ccccc2)C[C@@H]1OCc1ccccc1
3000 nM | NCCCCCOC[C@H]1O[C@@H](OCCc2c[nH]c3ccccc23)[C@H](OCc2ccccc2)[C@@H](OCc2ccccc2)[C@@H]1OCc1ccccc1

Biological target: T1, Substance-P receptor (Homo sapiens, UniProt P25103)
Assay: Percent Inhibition against Tachykinin receptor 1 at 2 uM

T1 sequence (P25103 whole entry): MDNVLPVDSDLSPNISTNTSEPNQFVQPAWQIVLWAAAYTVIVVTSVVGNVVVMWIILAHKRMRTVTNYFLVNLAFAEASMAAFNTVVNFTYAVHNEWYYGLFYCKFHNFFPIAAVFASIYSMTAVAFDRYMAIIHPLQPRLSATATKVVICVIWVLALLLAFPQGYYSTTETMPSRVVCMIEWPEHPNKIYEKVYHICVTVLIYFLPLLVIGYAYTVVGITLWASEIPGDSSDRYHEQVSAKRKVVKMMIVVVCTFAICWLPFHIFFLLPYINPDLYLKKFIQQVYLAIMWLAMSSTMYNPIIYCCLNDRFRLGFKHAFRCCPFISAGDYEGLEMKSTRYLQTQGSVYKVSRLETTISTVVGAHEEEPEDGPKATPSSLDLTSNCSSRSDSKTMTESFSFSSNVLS

inhibition | Compound
51% | C[C@@H](O)[C@@H]1NC(=O)[C@H](Cc2ccccc2)NC(=O)[C@@H](Cc2c[nH]c3ccccc23)NC(=O)[C@@H]2CCCN2C(=O)[C@@H]2CCCN2C(=O)[C@H](Cc2ccccc2)NC1=O

Biological target: T1, Substance-P receptor
Assay: Inhibition of Tachykinin receptor 1
How it was run: (§1)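 NK-1 receptor inhibition assay. IC50 is reported in nM as the mean ± SD.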

Compound | IC50
C[C@@H](O)[C@@H]1NC(=O)[C@H](CCCCN)NC(=O)[C@@H](Cc2c[nH]c3ccccc23)NC(=O)[C@H](Cc2ccccc2)NC(=O)[C@@H]2CCCN2C(=O)[C@H](Cc2ccccc2)NC1=O (cyclo(PF[dW]KTF)) | > 1000 nM
C[C@@H](O)[C@@H]1NC(=O)[C@H](Cc2ccccc2)NC(=O)[C@@H](Cc2c[nH]c3ccccc23)NC(=O)[C@H](CC2CCCCC2)NC(=O)[C@@H]2CCCN2C(=O)[C@H](Cc2ccccc2)NC1=O | 198 nM
C[C@@H]1NC(=O)[C@@H](Cc2c[nH]c3ccccc23)NC(=O)[C@H](Cc2ccccc2)NC(=O)[C@@H]2CCCN2C(=O)[C@H](Cc2ccccc2)NC(=O)[C@H]([C@@H](C)O)NC1=O | 4090 nM
C[C@@H]1NC(=O)[C@@H]2CCCN2C(=O)[C@H](Cc2ccccc2)NC(=O)[C@H]([C@@H](C)O)NC(=O)[C@H](Cc2ccccc2)NC(=O)[C@@H](Cc2c[nH]c3ccccc23)NC1=O | 549 nM
C[C@@H](O)[C@@H]1NC(=O)[C@H](Cc2ccccc2)NC(=O)[C@@H](Cc2c[nH]c3ccccc23)NC(=O)[C@H](CC(=O)O)NC(=O)[C@@H]2CCCN2C(=O)[C@H](Cc2ccccc2)NC1=O (cyclo(D[dW]FTFP)) | 1390 nM
CC(C)C[C@@H]1NC(=O)[C@@H](Cc2c[nH]c3ccccc23)NC(=O)[C@H](Cc2ccccc2)NC(=O)[C@@H]2CCCN2C(=O)[C@H](Cc2ccccc2)NC(=O)[C@H]([C@@H](C)O)NC1=O | 2730 nM
C[C@@H](O)[C@@H]1NC(=O)[C@H](Cc2ccc(O)cc2)NC(=O)[C@@H](Cc2c[nH]c3ccccc23)NC(=O)[C@H](Cc2ccccc2)NC(=O)[C@@H]2CCCN2C(=O)[C@H](Cc2ccccc2)NC1=O (cyclo(FPF[dW]YT)) | 1050 nM
CC(C)[C@@H]1NC(=O)[C@H](CCCCN)NC(=O)[C@@H](Cc2c[nH]c3ccccc23)NC(=O)[C@H](Cc2ccc(O)cc2)NC(=O)[C@H](C)N(C)C(=O)[C@H](Cc2ccccc2)NC1=O [SEGLITIDE] | > 1000 nM

Other lines, results leading:

IC50 | Compound
15 nM | C[C@@H](O)[C@@H]1NC(=O)[C@H](Cc2ccccc2)NC(=O)[C@@H](Cc2c[nH]c3ccccc23)NC(=O)[C@H](Cc2cccc3ccccc23)NC(=O)[C@@H]2CCCN2C(=O)[C@H](Cc2ccccc2)NC1=O (cyclo([1Nal][dW]FTFP))
95 nM | C[C@H](O)[C@@H]1NC(=O)[C@H](Cc2ccccc2)NC(=O)[C@@H](Cc2c[nH]c3ccccc23)NC(=O)[C@H](Cc2ccccc2)NC(=O)[C@@H]2CCCN2C(=O)[C@H](Cc2ccccc2)NC1=O
28 nM | C[C@@H](O)[C@@H]1NC(=O)[C@H](Cc2ccc(F)cc2)NC(=O)[C@@H](Cc2c[nH]c3ccccc23)NC(=O)[C@H](Cc2ccccc2)NC(=O)[C@@H]2CCCN2C(=O)[C@H](Cc2ccccc2)NC1=O (cyclo(FPF[dW][Phe(4-F)]T))
596 nM | C[C@@H](O)[C@@H]1NC(=O)[C@H](Cc2ccccc2)NC(=O)[C@@H](Cc2c[nH]c3ccccc23)NC(=O)[C@H](CO)NC(=O)[C@@H]2CCCN2C(=O)[C@H](Cc2ccccc2)NC1=O
496 nM | C[C@H](O)[C@@H]1NC(=O)[C@H](Cc2ccccc2)NC(=O)[C@@H](Cc2c[nH]c3ccccc23)NC(=O)[C@@H](Cc2ccccc2)NC(=O)[C@@H]2CCCN2C(=O)[C@H](Cc2ccccc2)NC1=O
59 nM | COc1ccc(C[C@@H]2NC(=O)[C@@H](Cc3c[nH]c4ccccc34)NC(=O)[C@H](Cc3ccccc3)NC(=O)[C@@H]3CCCN3C(=O)[C@H](Cc3ccccc3)NC(=O)[C@H]([C@@H](C)O)NC2=O)cc1 (cyclo(FPF[dW]Y(Me)T))
85 nM | C[C@@H](O)[C@@H]1NC(=O)[C@H](Cc2ccccc2)NC(=O)[C@@H](Cc2c[nH]c3ccccc23)NC(=O)[C@H](CCc2ccccc2)NC(=O)[C@@H]2CCCN2C(=O)[C@H](Cc2ccccc2)NC1=O
2 nM | C[C@@H](O)[C@@H]1NC(=O)[C@H](Cc2ccc(F)cc2)NC(=O)[C@@H](Cc2c[nH]c3ccccc23)NC(=O)[C@H](Cc2cccc3ccccc23)NC(=O)[C@@H]2CCCN2C(=O)[C@H](Cc2ccccc2)NC1=O (cyclo([1Nal][dW][Phe(4-F)]TFP))

Biological target: Somatostatin receptor
Assay: Ability to inhibit binding of […]-CGP 23996 to somatostatin receptor on membranes from pituitary

IC50 | Compound
5000 nM | NCCCCCOC[C@H]1O[C@@H](OCCc2c[nH]c3ccccc23)[C@H](OCc2ccccc2)[C@@H](OCc2ccccc2)[C@@H]1OCc1ccccc1

Biological target: Somatostatin receptor
Assay: Ability to inhibit binding of […]-CGP 23996 to somatostatin receptor on membranes from cerebral cortex
Format: tissue-based

IC50 | Compound
5000 nM | NCCCCCOC[C@H]1O[C@@H](OCCc2c[nH]c3ccccc23)[C@H](OCc2ccccc2)[C@@H](OCc2ccccc2)[C@@H]1OCc1ccccc1

Biological target: T1, Substance-P receptor
Assay: Binding affinity towards Tachykinin receptor 1
How it was run: as §1

IC50 | Compound
60 nM | CC(=O)NCCCCCOC[C@H]1O[C@@H](OCCc2c[nH]c3ccccc23)[C@H](OCc2ccccc2)[C@@H](OCc2ccccc2)[C@@H]1OCc1ccccc1
180 nM | NCCCCCOC[C@H]1O[C@@H](OCCc2c[nH]c3ccccc23)[C@H](OCc2ccccc2)C[C@@H]1OCc1ccccc1
